Test results: ChEMBL document CHEMBL1129796, “(E)-3-[6-[[(2,6-dichlorophenyl)thio]methyl]-3-(2-phenylethoxy)-2- pyridinyl]-2-propenoic acid: a high-affinity leukotriene B4 receptor antagonist with oral antiinflammatory activity” (J Med Chem, 1996)

What was measured:
Mus musculus [1] = test: Effect on Arachidonic Acid-Induced Mouse Ear Inflammation expressed as percent inhibition of MPO at 500 ug/ear of topical administration
Mus musculus [2] = test: Dose required to inhibit 50% of arachidonic acid-induced inflammation after topical administration obtained from dose-response curves; format: functional
Mus musculus [3] = test: Effect on Arachidonic Acid-Induced Mouse Ear Inflammation expressed as percent inhibition of MPO at 50 mg/kg of oral administration; format: functional
How it was run: (§1)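 Balb/c mice (20 g; N=6-10 vehicle, typically 5-6 per drug group) dosed intragastrically with compound in distilled water. Thirty minutes later, 1.0 mg arachidonic acid in 20 µL cold acetone applied to left ear. Ear thickness measured 1 h later. Left ears then harvested and MPO activity read spectrophotometrically (Bradley method). ED50 from multiple dose–response studies (4–5 doses) by linear regression.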

[4] = biological target: Leukotriene B4 receptor 1 (Homo sapiens, UniProt Q15722); test: Inhibition of [3H]LTB4 binding to human neutrophils
Chain of Leukotriene B4 receptor 1 (Q15722 whole entry): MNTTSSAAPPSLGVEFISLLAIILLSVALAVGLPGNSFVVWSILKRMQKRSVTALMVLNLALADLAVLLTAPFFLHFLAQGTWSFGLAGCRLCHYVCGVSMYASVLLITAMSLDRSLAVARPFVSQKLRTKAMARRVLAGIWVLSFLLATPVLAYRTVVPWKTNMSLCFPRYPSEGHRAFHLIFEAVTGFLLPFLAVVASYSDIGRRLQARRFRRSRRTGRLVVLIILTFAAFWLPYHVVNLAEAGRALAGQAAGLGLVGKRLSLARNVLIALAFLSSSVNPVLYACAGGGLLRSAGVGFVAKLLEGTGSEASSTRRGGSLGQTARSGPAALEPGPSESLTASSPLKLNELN
How it was run: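 Intact human PMNs (10^6; >90% neutrophils, >95% viable) incubated with 0.2 nM [3H]LTB4 for 20 min at 0 °C in Hanks balanced salt solution with 0.1% ovalbumin. Compound tested at 0.1 nM–10 µM; nonspecific binding defined with 1 µM unlabeled LTB4. Bound ligand separated by filtration and counted by scintillation. Duplicate curves of 5–8 concentrations, at least two assays.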

Mus musculus [5] = test: Effect on Arachidonic Acid-Induced Mouse Ear Inflammation expressed as percent inhibition of MPO at 1000 ug/ear of topical administration; format: functional
Mus musculus [6] = test: Dose required to inhibit 50% of arachidonic acid-induced inflammation after oral administration obtained from dose-response curves; format: functional
How it was run: as §1

Mus musculus [7] = test: Effect on Arachidonic Acid-Induced Mouse Ear Inflammation expressed as percent inhibition of MPO at 25 mg/kg of oral administration; format: functional
How it was run: as §1

Homo sapiens = species: Homo sapiens; test: Concentration required to block LTB4 induced degranulation in human PMNs; format: functional
How it was run: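 Washed human PMNs (10^6, isolated by Ficoll-Hypaque, dextran sedimentation, hypotonic lysis) in 1 mL Earls balanced salt solution with 20 mM HEPES, 0.1% ovalbumin. Preincubated 10 min with 5 µg/mL cytochalasin B, then compound or vehicle 5 min at 37 °C, then 100 nM LTB4 for 3 min. Supernatant MPO measured kinetically at 460 nm (o-dianisidine/H2O2, pH 6.0). Four curves of 5–7 concentrations; mean IC50 ± SEM.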

[8] = biological target: T1, Polyunsaturated fatty acid 5-lipoxygenase (Rattus norvegicus, UniProt P12527); test: Concentration required to inhibit RBL-1 supernatant 5-lipoxygenase
T1 sequence (P12527 whole entry): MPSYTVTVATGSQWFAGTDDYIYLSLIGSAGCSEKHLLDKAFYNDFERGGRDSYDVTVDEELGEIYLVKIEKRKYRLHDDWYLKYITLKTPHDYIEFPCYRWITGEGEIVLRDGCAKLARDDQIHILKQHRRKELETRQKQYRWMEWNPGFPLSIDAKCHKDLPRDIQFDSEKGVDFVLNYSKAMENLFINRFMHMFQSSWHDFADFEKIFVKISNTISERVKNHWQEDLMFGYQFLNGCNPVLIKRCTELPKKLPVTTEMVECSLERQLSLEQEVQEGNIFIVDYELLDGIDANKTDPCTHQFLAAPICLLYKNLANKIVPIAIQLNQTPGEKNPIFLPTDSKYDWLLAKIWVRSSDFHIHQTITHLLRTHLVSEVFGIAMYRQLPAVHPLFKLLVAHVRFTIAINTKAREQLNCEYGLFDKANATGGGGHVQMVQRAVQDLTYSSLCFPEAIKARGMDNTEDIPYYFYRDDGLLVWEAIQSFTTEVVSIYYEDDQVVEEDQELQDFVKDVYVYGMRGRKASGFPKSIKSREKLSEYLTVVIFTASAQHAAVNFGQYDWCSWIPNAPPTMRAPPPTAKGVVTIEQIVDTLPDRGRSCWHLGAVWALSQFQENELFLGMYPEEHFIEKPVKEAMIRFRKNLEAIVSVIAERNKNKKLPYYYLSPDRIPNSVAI

[9] = biological target: Cysteinyl leukotriene receptor 1 (Homo sapiens, UniProt Q9Y271); test: Inhibitory concentration LTB4 with [3H]LTD4 in LTD4 receptor binding assay
Chain of Cysteinyl leukotriene receptor 1 (Q9Y271 whole entry, looked up): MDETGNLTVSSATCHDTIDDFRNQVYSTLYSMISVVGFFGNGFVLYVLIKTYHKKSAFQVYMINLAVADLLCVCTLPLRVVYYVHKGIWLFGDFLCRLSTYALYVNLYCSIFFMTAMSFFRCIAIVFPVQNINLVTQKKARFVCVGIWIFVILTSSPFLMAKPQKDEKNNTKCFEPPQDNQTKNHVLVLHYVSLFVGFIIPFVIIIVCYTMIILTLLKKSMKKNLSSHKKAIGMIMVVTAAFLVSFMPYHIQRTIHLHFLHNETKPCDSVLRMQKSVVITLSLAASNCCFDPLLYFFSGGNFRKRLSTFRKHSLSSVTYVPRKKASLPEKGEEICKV

Mus musculus [10] = test: Effect on Arachidonic Acid-Induced Mouse Ear Inflammation expressed as percent inhibition of MPO at 50 ug/ear of topical administration; format: functional

| Ki [4] | SMILES | ED50 (Mus musculus [2]) | inhibition in vivo at 50 mg/kg (Mus musculus [3]) | ED50 (Mus musculus [6]) | further results |
| --- | --- | --- | --- | --- | --- |
|  | COc1ccc(CCCCCCCCOc2ccc(CSCc3cccc(C(=O)O)c3)nc2/C=C/C(=O)O)cc1 | 390 ug ear-1 | 0% |  | Inhibition (Mus musculus [1]): 69% |
| 1.4 nM | O=C(O)/C=C/c1nc(CSc2c(Cl)cccc2Cl)ccc1OCCCc1ccccc1 |  |  |  |  |
| 2.8 nM | COc1ccc(CCCCOc2ccc(CSc3ccccc3)nc2/C=C/C(=O)O)cc1 |  | 26% |  | Inhibition (Mus musculus [5]): 49% |
| 12 nM | O=C(O)/C=C/c1nc(CSc2c(Cl)cccc2Cl)ccc1OCc1ccc(F)cc1 |  |  |  |  |
| 1.5 nM | COc1ccc(CCCCOc2ccc(CSc3c(Cl)cccc3Cl)nc2/C=C/C(=O)O)cc1 |  | 54% | 57.6 mg/kg | Inhibition (Mus musculus [5]): 82% |
| 0.78 nM | O=C(O)/C=C/c1nc(CSc2c(Cl)cccc2Cl)ccc1OCCc1ccccc1 [TICOLUBANT] | 8 ug ear-1 |  | 14.8 mg/kg | inhibition in vivo at 25 mg/kg (Mus musculus [7]): 70%; IC50 (Homo sapiens): 53 nM; IC50 [8]: 8200 nM; IC50 [9]: 16800 nM; Inhibition (Mus musculus [10]): 83% |
| 1.3 nM | O=C(O)/C=C/c1nc(CSc2c(Cl)cccc2Cl)ccc1OCCc1ccc(Cl)cc1 |  |  |  |  |
| 1.2 nM | COc1ccc(CCOc2ccc(CSc3c(Cl)cccc3Cl)nc2/C=C/C(=O)O)cc1 |  |  |  |  |
|  | COc1ccc(CCCCCCCCOc2ccc(C[S+]([O-])c3cccc(N)c3)nc2/C=C/C(=O)O)cc1 (stereo not drawn) | 350 ug ear-1 | 0% |  | Inhibition (Mus musculus [1]): 55% |
| 1.5 nM | O=C(O)/C=C/c1nc(CSc2c(Cl)cccc2Cl)ccc1OCCc1ccc(F)cc1 |  |  | 14.1 mg/kg | inhibition in vivo at 25 mg/kg (Mus musculus [7]): 75% |
